We go through 36 sequences from the EternaBench riboswitch data.

The subject of this series is MS2 coat protein. In words: apparent Kd, MS2 coat protein; higher = weaker binding; RNA-MaP array; FMN 200 µM where present. Summed up: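 Green signal from SNAP-549-labelled MS2 coat protein was normalised to red-channel RNA signal and to the median Fmax of control clusters. The protein was titrated from 0.7 or 1.5 nM, doubling to 3 µM, without and then with constant ligand, over designs transcribed by stalled E. coli RNA polymerase on Illumina sequencing-chip clusters, in 100 mM Tris-HCl pH 7.5, 80 mM KCl, 4 mM MgCl2, BSA, DTT, yeast tRNA and Tween-20. The apparent Kd is the median of filtered per-cluster binding-curve fits.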

[1] abbreviates: designed as: ON switch for flavin mononucleotide, no ligand.
The mark [2] stands for this setting: ligand present: flavin mononucleotide, designed as: ON switch for flavin mononucleotide.
[3] abbreviates: designed as: OFF switch for flavin mononucleotide, no ligand.
The mark [4] stands for this setting: ligand present: flavin mononucleotide, designed as: OFF switch for flavin mononucleotide.

Regarding “GUGCUGCAGCUGUGCACGAGACAUGAGGAUCACCCAUGUGACAGAAGGGACUUGUUAAAGGUAGGUCAGGAUAUGUCUUAAAAG”, the apparent Kd (in general, a dissociation constant that holds for the conditions of the assay) runs as follows: under setting [1], 107 nM; under setting [2], 37.3 nM.
Regarding “GGUGUAGGAGGAUAUACAUGAGGAUCACCCAUGUGGCCACGUUGUAAGAUGACAUUAUGUAGAAGGCUUAGUGG”, the “apparent Kd” value runs as follows: under setting [3], 90.4 nM; under setting [4], 89.8 nM.
For “AAUUUACAGGGAGGAUAUACAUGAGGAUCACCCAUGUCAUCAUAUGAUAUUUCUUUUGUAUGAGUGUAGAAGGCCCAACUACCA” the same measures were 18.2 nM and 18.3 nM.
As for “GUCGGAAACGACAAACGUAGCAUACGAGAAGGCUGAUCCACGACAUGAGGAUCACCCAUGUAGUUAGAGGAUAUUGGAUGCUAC”, the “apparent Kd” value amounted to 54.7 nM under setting [1] and 11.3 nM under setting [2].
Turning to “GGAUCGAAUGUGAGGAUAUACCUAUGGAUACAUAGGUAGAAGGCACAUGAGGAUCACCCAUGUUCCUACGGUCC”, the “apparent Kd” value by setting is: under setting [3], 81.7 nM; under setting [4], 680 nM.
For “UUGGACGUCGUAGGAUAUGUAGGAUAUUCCUACAUGAGGAUCACCCAUGUUGACAUGGAAUAAGGACAGAAGGACGAUGUCCAU”, the “apparent Kd” value reads like this: under setting [1], 23.4 nM; under setting [2], 5.28 nM.
As to “AGUGGUGGAGGAUAUACAUGAGGAUCACCCAUGUAAAUCACACAUGUGGUCAAAGCAUGUAGAAGGCCACUACA”, the “apparent Kd” value was found to be 99.6 nM under setting [3] and 109 nM under setting [4].
For “AUCAGCUGGUCAGGAUAUACAUCACUGCUUCGGCAGUGUAUUAAGAUCACAUGAGGAUCACCCAUGUAGAAGGGACCAGCUGAU” the same measures were 30.3 nM and 341 nM.
For “AGAAACUACGAGAAGGACAUGAGGAUCACCCAUGUUUCCACUUAGUGGCAUGUAGGAUAUCGUAGUUUCAGGAUCGUGAGAUCA” the same measures were 5.58 nM and 16.6 nM.
Take “GUCUGACAUGAGGAUCACCCAUGUAUUCGAGCAUGAGGAUAUAUGACUCGUCAUCGGCGGAUAGAAGGCAUGGUUG”: the “apparent Kd” value reads like this: under setting [1], 169 nM; under setting [2], 192 nM.
In the same order, the values of “AAUUAGGUCACAGGAUAUACAACUUCCAUUGCUGUAGAAGGGUGUCACAUACUUAGCUGACAUGAGGAUCACCCAUGUAUCCAC” are 243 nM and 95.2 nM.
In the same order, the values of “UAGAAACAUGAGGAUCACCCAUGUGGGUUAAACACAGGAUAUCACGCCAAAAGAAAAGCGUGAGAAGGGUGACCGA” are 86.4 nM and 717 nM.
For the sequence “UUUUAGGAAGGAUAUACAUUUUUUUUAUUAUCCUCAUUAUUACAUGAGGAUCACCCAUGUAGAAGGUCCAUUUU”, the “apparent Kd” value turned out to be 172 nM under setting [3] and 137 nM under setting [4].
For “UCAAAUGCCGUAGGAUAUAAUGUGCGCCGUCCGUGAGAUGUAAAUUGACAUGAGGAUCACCCAUGUUAGAAGGGCGGCAUCAGC” the same measures were 5.88 nM and 5.92 nM.
As to “ACAUUUAAUACAGGAUAUGUUAGUAUACAGUUGAUUGGUUAUUACAUUAUAACAGAAGGGUAGAACAUGAGGAUCACCCAUGUA”, the “apparent Kd” value under setting [1] was found to be 153 nM and the “apparent Kd” value under setting [2] is 73.2 nM.
Regarding “CUUAUGUGAGGAUAUCAGUAGUAAAAAAAUAAAAUUACUACUGAGAAGGCACAUGAGGAUCACCCAUGUUCCUC”, the “apparent Kd” value runs as follows: under setting [3], 115 nM; under setting [4], 429 nM.
Take “GCGCAUUUAAGAUUUAUAUAAUUUUCAGAAGGUGAAUAGUCGACAUGAGGAUCACCCAUGUAAUUCAAGGAUAUGAUUUAGCGC”: the “apparent Kd” value reads like this: under setting [1], 59.6 nM; under setting [2], 10.1 nM.
For “UAUAAAUUAAAAGGAUAUUCAUACCGGAAACGGACAUGAGGAUCACCCAUGUGGCGAAAGCCUUGGGAGAAGGUAUUAAAUAAU” the same measures were 268 nM and 263 nM.
In the same order, the values of “GCGAUUGCGUAGAAGGUACAAUAUAUUUCAUUGUAAGGAUAUACUUACAUGAGGAUCACCCAUGUUAAAGGAUUUAGCAAUCGC” are 12.4 nM and 10.3 nM.
In the same order, the values of “CCAUGCAUAGCGAUAUGAUCGAGAGAUCAUGUCGCUAAAUUUAGAAGGACAUGAGGAUCACCCAUGUAGGAUAUGGGAGCAUGU” are 222 nM and 49.7 nM.
In the case of “AUGUUACAUGAGGAUCACCCAUGUCAGGAUAUCUAUCAUAGCAUAGAAAUAUGCGGGUAGAGAAGGGACUAUCC”, the “apparent Kd” value under setting [3] worked out at 15.4 nM and the “apparent Kd” value under setting [4] was found to be 13.8 nM.
Take “AGUUGGCGAGGAUAUACAUGAGGAUCACCCAUGUGGUCCUGCGAUGGUGUCGCCCUUUGUAGAAGGCGCGGGUC”: the “apparent Kd” value is, setting by setting: under setting [3], 35 nM; under setting [4], 28.1 nM.
Take “GCAGUAUCAGGAUAUACAUGAGGAUCACCCAUGUGACUCCAUAGGAAGCUAUGUGGAUGUAGAAGGGAUCACUG”: the “apparent Kd” value reads like this: under setting [3], 54.6 nM; under setting [4], 183 nM.
On to “ACCAAGCGAGGAUAUACUUAGAUUUUUUCGUUUAGUCUCGAACAUGAGGAUCACCCAUGUAGAAGGUGCUUCAC”, for which the “apparent Kd” value was 47.8 nM under setting [3] and 46.5 nM under setting [4].
Consider “GUGGUCAGACAUGAGGAUCACCCAUGUGGAAUAAAUAACACACAGGAUAUGUAAUAUAAAAUAUAACAGAAGGGUGGAUUGGUG”, for which the “apparent Kd” value is, setting by setting: under setting [1], 352 nM; under setting [2], 181 nM.
Take “AUCAGCUCGUCAGGAUAUACGUCACUGCGUAAGCAGUGUGGUAAGAUCACAUGAGGAUCACCCAUGUAGAAGGGACGAGCUGAU”: the “apparent Kd” value reads like this: under setting [3], 12.9 nM; under setting [4], 288 nM.
Consider “GGUCCAUUAUGAGGAUAUGGCACCUUAUUGGUGCCAGAAGGCAUGUCUAUAGACAUGAGGAUCACCCAUGUAAUAAAUUGGACC”, for which the “apparent Kd” value under setting [1] stood at 494 nM and the “apparent Kd” value under setting [2] is 50.5 nM.
On to “UUGUAAUGAUUAGGAUAUUAUUAAUAGAACUUUAUGAUAUACAUGAGGAUCACCCAUGUUACUUAUAAGAAGGAAUCGUAUUAU”, for which the “apparent Kd” value is, setting by setting: under setting [3], 21.2 nM; under setting [4], 16.8 nM.
“UAUAUAUAGUAAGGAUAUGUAUAUAUUAUAUAAACAGAAGGUACUGACAUGAGGAUCACCCAUGUUUUAGUGUGGGCAUGUAGA”: the “apparent Kd” value under setting [3] stood at 67.8 nM and the “apparent Kd” value under setting [4] worked out at 98.9 nM.
As to “UGGUACUAGGGAGGAUAUGGGAAGAUACAUGAGGAUCACCCAUGUUUAAGAAUGCCCAGAGGCAACUAGAAGGCCCUAGUACCU”, the “apparent Kd” value turned out to be 66.2 nM under setting [1] and 16.9 nM under setting [2].
With “UUAGGAUCAGGAUAUGAUGUUUUAAACAUGAGGAUCACCCAUGUAGAUCCUGAUUCAACAUCAGAAGGGAUAAUUU”, the “apparent Kd” value under setting [4] was 21.5 nM.
As to “CAAUUGGCACAGAAGGGUGACAUGAGGAUCACCCAUGUAGCGUGGCAUUCAGGAGGAGCCACGCCACAGGAUAUGUGCCGGCAC”, the “apparent Kd” value was found to be 138 nM under setting [1] and 116 nM under setting [2].
Take “AUCAACCAGGCAGGAUAUCAAUGUGGCCUCAUCGUACACCCUCGCAACAUGAGGAUCACCCAUGUUGAGAAGGGCCAAUUAAGA”: the “apparent Kd” value runs as follows: under setting [3], 10.1 nM; under setting [4], 6.02 nM.
Turning to “GCUGCAUAGGCAGGAUAUGCAAUAAUUUGAAUAAAAUAUAACAAAUUAACAUGAGGAUCACCCAUGUAGAAGGGCCUGUGCAGU”, the “apparent Kd” value is 17.5 nM under setting [3] and 19.4 nM under setting [4].
Turning to “UCGACCAGCGCCAGUCAAACAUGAGGAUCACCCAUGUACUCCAGAAGGCCGCCCAAGAACGGAGUGGAGGAUAUGGAGGUUCUC”, the “apparent Kd” value under setting [1] is 43.2 nM and the “apparent Kd” value under setting [2] is 36.7 nM.
As to “GAUCGUUCUGUUAGGAUAUGCUUUGGGCUUCCGCAGUAGAAGGAACAUGAGGAUCACCCAUGUCCGAUGCCGUC”, the “apparent Kd” value under setting [3] came out at 25.6 nM and the “apparent Kd” value under setting [4] was found to be 28.1 nM.
